Assay results from paper PMC8926038 (Multiple sclerosis and related disorders, 2022).
Where a name gives a salt, the structure may show the parent alone.

Key:
[1] = system: astrocytes; details: in vitro pre-treatment, 25 μM, stimulation with IL1β; ref Galloway et al., 2017; cited from earlier work
[2] = system: C3 secretion from inflammation-induced astrocytes; assay: C3 secretion; format: cell-based, human
Outline: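 Primary human cortical astrocytes on PLL-coated plates; after 24 h, medium replaced with 50% v/v supernatant from resting or LPS (100 ng/ml) plus CD3/CD28 bead-stimulated PBMC, with test compound or matched DMSO. Screen run twice at single concentrations; titrations at 0–1000 nM (n = 3), IC50 from best-fit curves. Supernatant C3 by ELISA at 24 h, reported as % of stimulated DMSO after unstimulated subtraction.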

[3] = doses over 400 mg/day; ref Utili et al., 1977; cited from earlier work
[4] = system: secretome of inflammation-induced astrocytes; format: cell-based, human; details: SOMAscan, n = 1; for secretion of "toxic astrocyte signature" biomarkers: normalized toxic vs resting astrocytes index
[5] = system: human induced pluripotent stem cells (iPSCs)-differentiated astrocytes; details: pretreatment, in the presence of inflammatory stimuli; ref Colombo et al., 2020; cited from earlier work
[6] = inflammation-induced astrocytes

## COC(=O)/C=C/C(=O)OC [DMF, dimethyl fumarate]
[1]
  secretion of proinflammatory cytokines and oxidative stress: reduced
[2]; library screen at 100 nM
  C3 secretion by astrocytes: not at 100 nM
[2]; library screen at 10 μM
  C3 secretion by astrocytes: inhibited

## O=C1CN(/N=C/c2ccc(-c3ccc([N+](=O)[O-])cc3)o2)C(O)=N1 [Dantrolene]
[3]
  hepatotoxicity: serious hepatotoxicity
[2]; drug library screen
  inhibition of secretion of C3: 77.7%

## CC(C)c1cc(-c2n[nH]c(=O)n2-c2ccc3c(ccn3C)c2)c(O)cc1O [Ganetespib]
[4]
  secretion of proteins from astrocytes not activated by inflammatory stimuli: inhibited
  secretion of "toxic astrocyte signature" biomarkers: strongly reduced secretion of all biomarkers

## CO[C@H]1C[C@@H]2CC[C@@H](C)[C@@](O)(O2)C(=O)C(=O)N2CCCC[C@H]2C(=O)O[C@H]([C@H](C)C[C@@H]2CC[C@@H](O)[C@H](OC)C2)CC(=O)[C@H](C)/C=C(\C)[C@@H](O)[C@@H](OC)C(=O)[C@H](C)C[C@H](C)/C=C/C=C/C=C/1C [Rapamycin]
[4]
  secretion of "toxic astrocyte signature" biomarkers: did not have potent effect on secretion of most
[4]; [6]
  secretion of CCL20, TNFAIP6 and CFB: elevated
  secretion of CCL20 and CCL8: increased
  secretion of SERPINA3: failed to inhibit

## CCCCCCCCc1ccc(CCC(N)(CO)CO)cc1 [fingolimod]
[5]
  secretion of proinflammatory cytokines: reduced

## CCc1cc(/C(C)=N/OCc2ccc(C3CCCCC3)c(C(F)(F)F)c2)ccc1CN1CC(C(=O)O)C1 [siponimod]
[5]
  secretion of proinflammatory cytokines: reduced
